Reference: paper PMC9134258 (ACS Omega, 2022)
pIC50: −log10 of the molar value. Each block holds one compound with its values, some of them ahead of it.

Tests used:
[1] = target: recombinant ALK kinase domain (aa 1073–1410) (Homo sapiens, UniProt Q9UM73); experiment: ELISA-based in vitro kinase assay, recombinant ALK; type: biochemical; conditions: 300 μM ATP
How it was run: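 Purified recombinant ALK kinase domain (aa 1073–1410), wild type or L1196M, was incubated with test compound and Mg++-ATP, then loaded onto peptide substrate-coated wells. Reaction ran at 30 °C for 20 min. After washing, phosphopeptide was quantified with anti-phosphotyrosine antibody PY20. IC50 came from nonlinear regression of normalized data. Inhibition mode was assessed from dose–response curves at increasing ATP concentrations.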

Ba/F3 NPM/ALK cells = experiment: Ba/F3 NPM/ALK cell proliferation; type: cell-based; conditions: read-out: IC50 Ba/F3 NPM/ALK
How it was run: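 Ba/F3 cells stably expressing NPM/ALK variants were made by electroporation, selected with G418 (1 mg/mL), then selected again by IL3 withdrawal. Proliferation was measured by [3H]-thymidine incorporation across a dose range of test compound. IC50 was obtained by nonlinear regression of normalized data.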

Ba/F3-parental cells = experiment: Parental IL3-dependent Ba/F3 cell proliferation; type: cell-based; conditions: Mus musculus, BaF3, read-out: IC50 Ba/F3-parental
How it was run: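 Cell growth was read by [3H]-thymidine incorporation across a dose range of test compound. IC50 values come from nonlinear regression curve fitting of normalized data.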

recombinant ALK kinase domain (aa 1073–1410), sequence (Q9UM73 1073-1410): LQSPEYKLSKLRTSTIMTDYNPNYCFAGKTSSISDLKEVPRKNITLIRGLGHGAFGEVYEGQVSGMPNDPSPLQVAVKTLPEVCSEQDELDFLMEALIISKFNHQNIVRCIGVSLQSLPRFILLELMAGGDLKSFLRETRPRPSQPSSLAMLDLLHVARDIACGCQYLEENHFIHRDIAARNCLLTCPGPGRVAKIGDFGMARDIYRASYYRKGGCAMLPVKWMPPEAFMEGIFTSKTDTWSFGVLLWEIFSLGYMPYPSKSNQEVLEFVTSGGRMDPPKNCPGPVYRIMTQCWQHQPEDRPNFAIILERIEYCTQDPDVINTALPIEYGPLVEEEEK

IC50 ALK ([1]; Table 3, 3-chloro-6-substituted compounds): inactive
Compound: Clc1cnc2[nH]c3ccc(-c4ccc(N5CCOCC5)cn4)cc3c2c1 [Compound 67]

pIC50 (Ba/F3 NPM/ALK cells): 5.55
Compound: COc1ccc(-c2ccc3[nH]c4ncc(C=Cc5ccccc5)cc4c3c2)cc1 [Compound 102]
pIC50 (Ba/F3-parental cells): < 5.00

IC50 ALK ([1]; Table 2, 2,6-substituted compounds): inactive
Compound: CCCC#Cc1ccc2c(n1)[nH]c1ccccc12 [Compound 34]
